Compound activity from PubChem BioAssay.
A selection: hits, their analogues and other compounds. The true share with any hit is near 3.5%.
MrgX1 antagonist: antagonists of human MrgX1 receptor, primary screen, HEK293 cells, Fluo-4 calcium flux. Mas-related G-protein coupled receptor member X1 (Homo sapiens), Q96LB2. BAM8-22 antagonism; hits give low values. actives 1.3% (n = 310,000). AID 588676, 2011. B-score at 10 µM;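 active means calcium-response B-score plate-corrected more than 3 library SD below zero, starting fluorescence within 5 deviations, no agonist response on first addition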;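 further: peak minus trough fluorescence over baseline after final BAM8-22 challenge near maximal dose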
Target sequence (Q96LB2 whole entry, looked up): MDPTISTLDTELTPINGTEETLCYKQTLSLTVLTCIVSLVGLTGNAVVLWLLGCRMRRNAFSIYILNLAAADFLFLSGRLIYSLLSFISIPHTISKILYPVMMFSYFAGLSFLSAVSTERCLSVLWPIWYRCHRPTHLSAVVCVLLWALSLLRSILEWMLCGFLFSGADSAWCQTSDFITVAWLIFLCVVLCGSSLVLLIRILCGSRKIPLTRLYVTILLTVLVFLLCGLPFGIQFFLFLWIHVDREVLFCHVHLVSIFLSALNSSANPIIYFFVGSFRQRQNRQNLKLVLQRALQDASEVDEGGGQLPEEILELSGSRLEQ
RGS4 pot: RGS4 potentiators or activators, primary screen, cell-based, HEK293 M3R inducible RGS4, calcium flux | carbachol calcium flux Fluo4; hits give low values | actives 0.92% (n = 310,000) | B-score at 10 µM;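 active means B-score of the integrated calcium signal more than 4 SD below the library mean, with starting fluorescence not abnormally high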;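 further: negative B-score means reduced calcium response which marks RGS4 activation or potentiation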
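Assay system: Inducible-RGS4 HEK293 cells carrying M3 receptor | Schedule: Compound preincubation 20 min at room temperature before agonist | Signal: Kinetic calcium fluorescence imaging with Fluo4-AM dye, 2 µM | Read-out basis: B score from integrated fluorescence ratio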
RGS4 inh: RGS4 inhibitors, primary screen, cell-based, HEK293 M3R inducible RGS4, calcium flux; Regulator of G-protein signaling 4 (Homo sapiens), P49798; actives 0.45% (n = 310,000); B-score at 10 µM; Fluo-4 calcium flux; hits give high values; triggered by carbachol at its EC20;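 active means B-score, a plate-corrected calcium signal, over three deviations above library mean, with baseline fluorescence within five deviations of library mean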;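 further: RGS4 expression induced by doxycycline in cells with stable M3 receptor; B-score is computed from the integrated fluorescence ratio over baseline after carbachol; higher B-score means a larger calcium signal and so more RGS4 inhibition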
Target sequence (P49798 whole entry, looked up): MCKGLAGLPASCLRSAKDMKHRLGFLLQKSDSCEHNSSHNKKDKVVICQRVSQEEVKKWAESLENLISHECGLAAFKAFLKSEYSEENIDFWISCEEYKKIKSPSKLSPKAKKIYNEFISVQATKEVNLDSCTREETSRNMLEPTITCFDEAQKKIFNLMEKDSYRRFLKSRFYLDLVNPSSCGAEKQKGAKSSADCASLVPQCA
MrgX1 allo act: positive allosteric modulators of MrgX1, primary screen, HEK293 cells, Fluo-4 calcium flux | Mas-related G-protein coupled receptor member X1 (Homo sapiens), Q96LB2 | FDSS; hits give high values | B-score at 10 µM | actives 0.63% (n = 310,000);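 active means plate-corrected calcium response at least 3 library SD above typical, normal starting fluorescence, not activating the receptor alone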;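 further: compound read alongside a low EC10 to EC30 dose of BAM8-22 agonist; peak minus trough fluorescence over baseline measured at the second addition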
MrgX1 ag: agonists of human MrgX1 receptor, primary screen, HEK293 cells, Fluo-4 calcium flux | Fluo-4 calcium fluorescence, agonist mode; hits give high values | B-score at 10 µM | actives 0.44% (n = 310,000);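 active means calcium response B-score plate-corrected fluorescence ratio at least 3 library SD, with starting fluorescence B-score inside 5 SD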
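Material – MrgX1-expressing HEK293 cells · Input – 15,000 cells seeded per well · Dosing – compound as first of three additions · Times – overnight seeding, then 1 h dark dye loading · Measured by – kinetic Fluo-4 NW fluorescence of intracellular calcium · Read-out – B-scored fluorescence response ratio · Benchmarks – positive and negative control wells on each plate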
RGS4 act valid: reduced carbachol calcium response, RGS4-induced M3R cells, confirmation, RGS4 activator project, cell-based, HEK293 M3R/RGS4 inducible, calcium flux, duplicate | actives 89% (n = 1,100) | shares compounds with RGS4 pot | AID 602282, 2012 | inhibition, % at 10 µM | carbachol calcium flux Fluo4;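 active means inhibition above 3 SD of the buffer control wells, cut at about 41% in these data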;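 further: signal is the integrated peak-minus-minimum Fluo4 fluorescence over baseline ratio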
RGS4 act ctr: activity in cells without induced RGS4 expression | actives 82% (n = 1,100) | HEK293 M3R non-induced RGS4, Fluo4 calcium flux; after carbachol challenge at its EC90 | AID 602283 | shares compounds with RGS4 pot | inhibition, % at 10 µM;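 active means inhibition exceeding 3 SD of buffer-only control wells, cut at about 26% in these data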;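 further: percent drop in integrated peak-minus-baseline over baseline Fluo4 ratio after carbachol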
MrgX1 ag reconf: MrgX1 receptor agonists, duplicate retest, confirmation, HEK293 cells, Fluo-4 calcium flux; shares compounds with MrgX1 ag; Fluo-4 calcium fluorescence, FDSS; actives 78% (n = 600); activation, % at 10 µM;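 active means calcium signal rise, corrected for plate position, at least 3 library SD high, with starting brightness within 5 such deviations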
MrgX1 PAM conf: MrgX1 positive allosteric modulators, duplicate retest, confirmation, HEK293 cells, Fluo-4 calcium flux | actives 13% (n = 1,200) | activation (ratio percentage), % at 10 µM | shares compounds with MrgX1 allo act | Fluo-4 calcium fluorescence, FDSS;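 active means ratio at least 3 SD above the weak peptide control, stable starting fluorescence, no direct agonism earlier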;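 further: compound followed by low BAM8-22 agonist challenge near EC20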
MrgX1 antag conf: MrgX1 receptor antagonists, duplicate retest, confirmation, HEK293 cells, Fluo-4 calcium flux; BAM8-22 calcium flux; hits give low values; actives 19% (n = 2,300); remaining BAM8-22 calcium response % of control (hits give low values), % at 10 µM; shares compounds with MrgX1 antagonist;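 active means remaining agonist calcium response no higher than 100% minus 3 SD of agonist-only control wells, with starting fluorescence near control levels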;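 further: agonist BAM8-22 given at a near maximal EC90 to ECmax level; peak minus minimum fluorescence divided by baseline after agonist addition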
HEK293 Ca flux: nonspecific calcium signal in parental HEK293, confirmation, counter-screen for MrgX1 antagonist project, parental HEK293 cells, Fluo-4 calcium flux; shares compounds with MrgX1 antagonist; Fluo-4 calcium fluorescence, FDSS; fluorescence ratio F(max-min)/F0 at 10 µM; actives 2% (n = 4,000);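 active means duplicate-averaged calcium fluorescence ratio at least three times the standard deviation of buffer wells, a nonspecific response in parental cells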
HEK293 Ca counter: calcium response in parental HEK293 cells, primary screen, counter-screen for MrgX1 allosteric activator project, cell-based, Fluo-4 calcium flux, duplicate. shares compounds with MrgX1 antagonist. Fluo-4 fluorescence ratio; hits give high values. fluorescence ratio F(max-min)/F0 at 10 µM. actives 0.4% (n = 4,000). AID 624114, 2012;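 active means calcium fluorescence ratio, averaged over duplicates, at least 3 SD of the buffer-well ratio, meaning a nonspecific response in receptor-free cells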;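 further: untransfected parental HEK293 lacking MrgX1 used as counterscreen for MrgX1 allosteric activators; fluorescence change taken during the second addition on a kinetic imager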
HEK293 Ca cntr2: calcium response in parental HEK293 cells, primary screen, counter-screen for MrgX1 agonist project, cell-based, Fluo-4 calcium flux, duplicate, agonist mode. shares compounds with MrgX1 antagonist. Fluo-4 calcium fluorescence (FDSS); hits give high values. fluorescence ratio F(max-min)/F0 at 10 µM. actives 8.7% (n = 4,000). AID 624115, 2012;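 active means calcium fluorescence ratio at least three times the spread of buffer wells, meaning a non-specific response in parental cells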
* = called active by the depositor.

Results for COC(=O)NCC(c1ccc2c(c1)OCO2)N1CCN(c2ccc(OC)cc2)CC1 (centres undefined) ?
MrgX1 antagonist: inactive; RGS4 pot: inactive; RGS4 inh: inactive; MrgX1 allo act: inactive; MrgX1 ag: inactive

Results for CC1CN(C(=O)c2cc(S(=O)(=O)N3CCCC3)ccc2Cl)CC(C)O1 (centres undefined) ?
RGS4 pot: inactive; RGS4 inh: inactive

How did O=C(CCCC(=O)OCC(=O)c1ccc(F)cc1)Nc1cc(C(F)(F)F)ccc1Cl do in these assays?
MrgX1 antagonist: inactive; RGS4 pot: inactive; RGS4 inh: inactive; MrgX1 allo act: inactive; MrgX1 ag: inactive

Results for Cc1cc(N2CCCCC2)nc2ccc(NC(=O)c3ccc(Br)o3)cc12 ?
MrgX1 antagonist: -6.9*; RGS4 pot: -7.7*; RGS4 inh: inactive; MrgX1 allo act: inactive; MrgX1 ag: inactive; RGS4 act valid: 72*; RGS4 act ctr: 84*; MrgX1 antag conf: inactive; HEK293 Ca flux: inactive; HEK293 Ca counter: inactive; HEK293 Ca cntr2: inactive

How did COc1cccc(N2CCN(c3ncnc4c3[nH]c3ccccc34)CC2C)c1 (centres undefined) do in these assays?
MrgX1 antagonist: -15*; RGS4 pot: -9*; RGS4 inh: inactive; MrgX1 allo act: inactive; MrgX1 ag: inactive; RGS4 act valid: 94*; RGS4 act ctr: 83*; MrgX1 antag conf: 4.6%*; HEK293 Ca flux: inactive; HEK293 Ca counter: inactive; HEK293 Ca cntr2: inactive

Results for CCCCc1ccc(N/C(N)=N/c2nc(C)cc(C)n2)cc1 ?
MrgX1 antagonist: inactive; RGS4 pot: -9.6*; RGS4 inh: inactive; MrgX1 allo act: inactive; MrgX1 ag: 87*; RGS4 act valid: 38*; RGS4 act ctr: 84*; MrgX1 ag reconf: 511%*; HEK293 Ca flux: inactive; HEK293 Ca counter: inactive; HEK293 Ca cntr2: 113*

What do the screens show for `NC1=NC[C@H](c2ccccc2)N1CCCCC1CCCCC1`?
MrgX1 antagonist: inactive; RGS4 pot: inactive; RGS4 inh: inactive; MrgX1 allo act: inactive; MrgX1 ag: inactive

What do the screens show for `CCOC(=O)C1=C(Cc2ccc(F)cc2)C(=O)c2ccccc2C1=O`?
MrgX1 antagonist: inactive; RGS4 pot: -9.1*; RGS4 inh: inactive; MrgX1 allo act: inactive; MrgX1 ag: 108*; RGS4 act valid: 89*; RGS4 act ctr: 46*; MrgX1 ag reconf: 163%*; HEK293 Ca flux: inactive; HEK293 Ca counter: inactive; HEK293 Ca cntr2: 54*

What do the screens show for `COc1ccc(Nc2nnc(-c3ccc(O)cc3)c3ccccc23)cc1`?
MrgX1 antagonist: -8.4*; RGS4 pot: -9.3*; RGS4 inh: inactive; MrgX1 allo act: inactive; MrgX1 ag: inactive; RGS4 act valid: 82*; RGS4 act ctr: 43*; MrgX1 antag conf: inactive; HEK293 Ca flux: inactive; HEK293 Ca counter: 54*; HEK293 Ca cntr2: inactive

What do the screens show for `CCCN1CCN(CCCNC(=O)c2cc3c(=O)oc4ccc(C)cc4c3s2)CC1`?
MrgX1 antagonist: inactive; RGS4 pot: inactive; RGS4 inh: inactive; MrgX1 allo act: inactive; MrgX1 ag: inactive

How did Fc1ccccc1N1CCN(c2cnc3ccccc3n2)CC1 do in these assays?
MrgX1 antagonist: inactive; RGS4 pot: inactive; RGS4 inh: inactive; MrgX1 allo act: inactive; MrgX1 ag: inactive

What do the screens show for `Cc1nnc(N2CCC(C(=O)N3CCCCC3)CC2)c2nn(-c3ccc(Cl)cc3)c(C)c12`?
MrgX1 antagonist: inactive; RGS4 pot: inactive; RGS4 inh: inactive; MrgX1 allo act: inactive; MrgX1 ag: inactive

What do the screens show for `COC(=O)c1sc(-c2ccc(C(C)(C)C)cc2)cc1NC(=O)CSCC(=O)O`?
MrgX1 antagonist: -5.3*; RGS4 pot: -7.7*; RGS4 inh: inactive; MrgX1 allo act: inactive; MrgX1 ag: inactive; RGS4 act valid: 75*; RGS4 act ctr: 84*; MrgX1 antag conf: inactive; HEK293 Ca flux: inactive; HEK293 Ca counter: inactive; HEK293 Ca cntr2: inactive

Results for O=[N+]([O-])c1ccccc1S(=O)(=O)Nc1nc2ccccc2s1 ?
MrgX1 antagonist: inactive; RGS4 pot: inactive; RGS4 inh: inactive; MrgX1 allo act: inactive; MrgX1 ag: inactive

What do the screens show for `CN(Cc1ccccc1)c1nc2c(c(=O)n(C)c(=O)n2C)n1CCCc1ccccc1`?
MrgX1 antagonist: inactive; RGS4 pot: -8.5*; RGS4 inh: inactive; MrgX1 allo act: 8.9*; MrgX1 ag: inactive; RGS4 act valid: 75*; RGS4 act ctr: 84*; MrgX1 PAM conf: inactive; HEK293 Ca flux: inactive; HEK293 Ca counter: inactive; HEK293 Ca cntr2: inactive
